Source: PubChem BioAssay (Sanford-Burnham Center for Chemical Genomics)
HKDC1 inhibitor: inhibitors of human hexokinase HKDC1; Q2TB90; recombinant HKDC1, G6PDH/diaphorase resazurin coupled fluorescence; inhibition, % at 20 µM; hit rate 0.16% among 340,000; AID 493160;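 active means inhibition above about 35% when tested at 20 µM, limit read from the data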;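 further: plate controls were DMSO wells with enzyme for no effect and DMSO wells lacking enzyme for full effect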
Target sequence (Q2TB90 whole entry, looked up): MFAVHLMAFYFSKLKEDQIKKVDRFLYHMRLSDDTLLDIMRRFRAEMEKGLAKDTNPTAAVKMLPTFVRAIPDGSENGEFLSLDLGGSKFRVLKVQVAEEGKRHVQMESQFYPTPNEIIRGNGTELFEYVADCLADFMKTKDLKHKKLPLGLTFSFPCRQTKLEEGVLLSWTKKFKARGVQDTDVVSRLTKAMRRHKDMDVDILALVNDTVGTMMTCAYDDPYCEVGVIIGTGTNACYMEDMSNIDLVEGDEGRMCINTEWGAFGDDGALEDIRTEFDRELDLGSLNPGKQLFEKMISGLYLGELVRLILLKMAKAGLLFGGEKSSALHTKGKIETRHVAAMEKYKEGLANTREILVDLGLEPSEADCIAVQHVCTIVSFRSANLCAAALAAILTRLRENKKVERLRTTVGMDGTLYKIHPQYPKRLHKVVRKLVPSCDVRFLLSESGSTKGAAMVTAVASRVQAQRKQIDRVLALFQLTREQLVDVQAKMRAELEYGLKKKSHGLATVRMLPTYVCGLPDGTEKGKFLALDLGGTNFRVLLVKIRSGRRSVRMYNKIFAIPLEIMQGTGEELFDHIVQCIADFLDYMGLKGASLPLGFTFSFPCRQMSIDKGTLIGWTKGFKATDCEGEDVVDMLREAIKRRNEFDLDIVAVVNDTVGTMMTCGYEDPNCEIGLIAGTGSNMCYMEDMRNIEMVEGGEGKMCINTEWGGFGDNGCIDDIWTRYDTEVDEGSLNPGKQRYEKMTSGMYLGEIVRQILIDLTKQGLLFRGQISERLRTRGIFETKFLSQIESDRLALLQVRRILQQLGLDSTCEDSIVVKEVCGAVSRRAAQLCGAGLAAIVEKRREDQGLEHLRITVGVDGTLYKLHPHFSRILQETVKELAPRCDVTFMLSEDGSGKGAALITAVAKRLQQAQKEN
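Test system: Recombinant HKDC1 (HK5) hexokinase enzyme, produced in-house | Input: HKDC1 at 5 µg/mL | Buffer or medium: Tris pH 8.0 buffer with MgCl2, Tween-20, BSA, BME | Schedule: 90 min reaction incubation at room temperature, dark | Technique: Resazurin-to-resorufin fluorescence via G6PDH and diaphorase coupling, 525/613 nm | Controls: DMSO wells with and without enzyme mix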
Diaph act CS: activates diaphorase or chemically reduces, flagging diaphorase assay artifacts; activation factor at 20 µM; hit rate 0.005% among 190,000; AID 1229; Diaphorase/resazurin coupled assay, resorufin fluorescence, 16 min; active compounds read high; 1 = vehicle wells, 0 = NADH-free wells;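 active means diaphorase activity raised at least twofold by the compound at 20 µM; inactive means activation factor below 2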
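Material: Purified diaphorase enzyme from Clostridium kluyveri | Buffer or medium: 50 mM HEPES pH 7.4 with 4.542 mM MgCl2, 0.005% Tween 20 | Times: 16 min enzyme reaction, ambient temperature | Signal: Red resorufin fluorescence at 544/590 nm excitation/emission | Measure: Increased resorufin signal from activators or reducing compounds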
G6PDH CS: inhibits Leuconostoc G6PDH, flagging false hits in G6PDH-based assays. inhibition, % at 5 µM. Purified L. mesenteroides G6PDH, diaphorase/resazurin coupled fluorescence, 45 min. hit rate 0.12% among 200,000; in the data active means inhibition above about 50%
Diaphorase inh: counter-screen for diaphorase-based assays: diaphorase inhibitors and chemical oxidizers. diaphorase resazurin-to-resorufin fluorescence, NADH, 16 min; bacterial (C. kluyveri) enzyme, not human. inhibition, % at 20 µM. hit rate 0.69% among 190,000. AID 1217;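 active means primary screen inhibition at 20 µM above a set limit, cut at about 50% in these data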;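 further: plate controls were DMSO with full reaction for no effect and wells lacking NADH for full effect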
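System: Diaphorase enzyme from Clostridium kluyveri | Amount: Enzyme working solution with 0.14 U/mL diaphorase | Benchmarks: No-NADH positive control and DMSO neutral control | Signal: Fluorescence of resorufin formed from resazurin, Ex 544/Em 590 nm | Schedule: 16-min room-temperature incubation before reading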
PfGluPho inh: PfG6PD (Plasmodium falciparum) enzyme inhibition. PfGluPho enzyme, NADPH resazurin-diaphorase fluorescence. inhibition, % at 20 µM. hit rate 0.78% among 350,000. AID 504690;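 active means inhibition reaching at least a set limit at 20 µM in the primary screen, cut at about 59% in these data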;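 further: 0% = DMSO wells with substrate and 100% = DMSO wells lacking glucose-6-phosphate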
PfG6PD confirm: confirmation of Plasmodium falciparum G6PD inhibitors; shares compounds with PfGluPho inh; recombinant PfGluPho, NADPH-diaphorase-resazurin fluorescence; inhibition, % at 20 µM; hit rate 34% among 2,400;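 active means inhibition of at least 50% at 20 µM in any single replicate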;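 further: 0% = DMSO with substrate and 100% = DMSO lacking glucose-6-phosphate substrate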
Diaphorase 10uM: counter-screen for P. falciparum G6PD inhibitors: diaphorase inhibitors, oxidizers. shares compounds with PfGluPho inh. diaphorase-coupled resazurin reduction, fluorescence, NADPH 10 uM. inhibition, % at 20 µM. hit rate 39% among 820;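 active means average inhibition reaching 50% or more with the compound at 20 µM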;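 further: resorufin red fluorescence formed as diaphorase reduces resazurin using NADPH; 0% = DMSO with enzyme and 100% = DMSO without enzyme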
Diaph ctr 30uM: diaphorase inhibition or oxidation at 30 uM NADPH | shares compounds with PfGluPho inh | Diaphorase/resazurin coupled assay, resorufin fluorescence | inhibition, % at 20 µM | AID 504863 | hit rate 29% among 820;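 active means inhibition averaging 50% or more, tested at 20 µM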;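 further: 0% = DMSO with enzyme and 100% = DMSO wells lacking diaphorase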
The depositor's hits bear a star; / = no result shown. An excerpt weighted towards active compounds, which were near 1.3% of everything screened.

SMILES	HKDC1 inhibitor	Diaph act CS	G6PDH CS	Diaphorase inh	PfGluPho inh	PfG6PD confirm	others
CC(C)(C)OC(=O)N1C[C@H](O)C[C@H]1C(=O)OCC(=O)c1ccc([N+](=O)[O-])cc1	-3	/	/	/	25	/
Nc1nc(=O)n(C2CC(O)C(CO)O2)cc1F (stereo not drawn)	-2	/	/	/	3	/
Clc1ccc2nc(-c3ccc4c(c3)OCO4)cn2c1	-5	0.9	9	7	73*	50*	Diaphorase 10uM=17;Diaph ctr 30uM=19
Cc1ccnc(NC(=O)c2ccc(S(=O)(=O)N3CCC(C)CC3)cc2)c1	-1	/	/	/	2	/
CCOc1ccccc1-n1c(=S)sc2c(=O)n(-c3ccc(C)cc3)c(=S)[nH]c21	-1	0.5	-5	47	98*	78*	Diaphorase 10uM=56*;Diaph ctr 30uM=51*
CCN(CC)Cc1c(O)ccc2c(=O)c(-c3ccccc3OC)coc12	-4	/	/	/	4	/
O=C(c1ccccc1)c1c[nH]c(C(=O)NNc2ccccc2)c1	-4	0.9	1	8	69*	14
CCN1C(=O)[C@H]2[C@@H](c3ccc(C)cc3)N[C@]3(CCCN(Cc4ccco4)C3=O)[C@H]2C1=O	/	/	/	/	4	/
COc1cccc(OCCNc2ccc([N+](=O)[O-])cn2)c1	-2	/	/	/	2	/
COc1c(Cl)cccc1-c1cn2ccc(C)cc2n1	0	/	/	/	83*	29
[O-][N+](=Cc1c(Cl)cccc1Cl)CC1(O)CCCCC1	/	/	/	/	-2	/
COc1cc(-c2c(-c3cc(OC)c(OC)c(OC)c3)noc2C)ccc1F	1	/	/	/	63*	14
COCCOC(=O)c1c(C)n(C)c2ccc(OC(=O)c3c(OC)cccc3OC)cc12	-1	/	/	/	59*	26
On1onc2c3cc(-c4ccccc4)nc3ccc21	1	0.8	8	23	90*	7
CN(C(=O)COC(=O)c1ccc2c(c1)OCCO2)C1CCCCC1	-4	/	/	/	13	/
CCC(=O)OCCNc1cc(Sc2nc3ccccc3s2)c2nonc2c1[N+](=O)[O-]	14	0.4	21	58*	79*	64*	Diaphorase 10uM=-5;Diaph ctr 30uM=-6
CC(=O)c1cccc(NC(=O)c2cnn(-c3ccccc3)c2C)c1	6	/	/	/	75*	51*	Diaphorase 10uM=41;Diaph ctr 30uM=35
CCCCN1C(=O)C(CC(=O)NC2CC2)CC(C(=O)N2CCOCC2)=C1C (stereo not drawn)	/	/	/	/	5	/
Cc1cc(C)c(C)c(S(=O)(=O)NCCCn2ccnc2)c1C	-3	/	/	/	0	/
Nc1c(C(=O)OCC2CCCO2)c2nc3ccccc3nc2n1C1CCCC1 (stereo not drawn)	7	0.7	3	29	49	20
COc1ccc(N2CC(C(=O)Nc3cccnc3)CC2=O)cc1 (stereo not drawn)	7	/	/	/	5	/
O=C(Nc1cccc([N+](=O)[O-])c1)c1ccc2ccccc2c1O	15	/	/	/	78*	8
CC1OC(OCC2OC(Oc3c(-c4ccc(O)cc4)oc4cc(O)cc(O)c4c3=O)C(O)C(O)C2O)C(O)C(O)C1O (stereo not drawn)	3	0.9	16	12	17	/
Cc1ccc(-n2c(C)cc(C(=O)CSc3nncs3)c2C)cc1	-9	0.9	7	6	62*	23
OCCN1CCN(C(=S)c2ccc(Cl)cc2)CC1	-3	0.9	-4	8	56	/
SMILES	HKDC1 inhibitor	Diaph act CS	G6PDH CS	Diaphorase inh	PfGluPho inh	PfG6PD confirm	others
O=C(Nc1nnc(C2CC2)s1)c1ccc(Cl)nc1	3	/	/	/	80*	58*	Diaphorase 10uM=64*;Diaph ctr 30uM=50
COc1ccc(-c2cn3c(C)c(C(=O)Nc4ccncc4)sc3n2)cc1	-3	1.2	0	-17	65*	19
Cc1ccc(C(=O)Nc2nnc(S(=O)(=O)N3CCC(C)CC3)s2)cc1	0	/	/	/	84*	50*	Diaphorase 10uM=33;Diaph ctr 30uM=38
Cc1nc(Nc2cnc(/C=C/c3cc(C(=O)Nc4cccc(C(F)(F)F)c4)ccc3C)cn2)cc(N2CCNCC2)n1	-9	/	/	/	62*	-12
COc1cc2cc(NC(C)=O)cc(NCc3ccccc3)c2cc1OC	14	/	/	/	49	/
CCN(CC(=O)Nc1c(F)cccc1F)C(=O)C1CCN(S(=O)(=O)c2ccccc2C(=O)OC)CC1	-4	/	/	/	-15	/
COc1ccc2c(c1)C1(C)CC(C)(C)N2C(=O)N1c1ccccc1 (stereo not drawn)	4	0.9	18	14	73*	47
O=c1c2ccc(F)cc2sn1-c1ccccc1	/	/	/	/	128*	106*	Diaphorase 10uM=-25;Diaph ctr 30uM=3
CCOc1ccc(-n2c(SCc3cc(=O)oc4cc(C)ccc34)nnc2-c2cccnc2)cc1	-4	0.8	-23	16	16	/
CCOC(=O)c1ccc(NC(=O)c2nc[nH]c2C(=O)N[C@H](C)CO)cc1	/	/	/	/	-25	/
S=C1SC2(CCCCCC2)NC2=C1CCCCC2	/	/	/	/	8	/
CCCC(=O)OCCNc1cc(Sc2nccn2C)c2nonc2c1[N+](=O)[O-]	7	0.8	11	22	43	/
Oc1c(Br)cc(Br)cc1C=Nc1cccc2ncccc12	31	/	/	/	48	36
CCOc1ccc(C(C)NC(=S)NC2CCCCC2)cc1OCC (stereo not drawn)	7	0.9	6	13	6	/
CC1(CCCN2C(=O)c3ccccc3C2=O)OCCO1	-8	/	/	/	6	/
O=C1CCN(c2ccccc2)N1	15	/	/	/	119*	109*	Diaphorase 10uM=16;Diaph ctr 30uM=8
Nc1c(C(=O)N2CCCCC2)sc(=S)n1-c1ccccc1	-22	1	1	-3	79*	35
O=[N+]([O-])c1ccc2cn(C3OC(CO)C(O)C3O)nc2c1 (stereo not drawn)	/	/	/	/	11	/
O=C1CSc2cc(Cl)ccc2N1	-1	/	/	/	46	/
CCOC(=O)Cc1csc(-n2sc3ccccc3c2=O)n1	6	0.8	7	20	124*	81*	Diaphorase 10uM=-14;Diaph ctr 30uM=4
COc1ccc(-c2cn3cc(C)ccc3n2)cc1F	-5	1	8	-3	107*	73*	Diaphorase 10uM=64*;Diaph ctr 30uM=54*
Cc1ccc(C(=O)N(CC(=O)NC2CCCC2)c2ccccc2F)s1	/	/	/	/	-23	/
C=C(C)C1CC=C(C)/C(=N/NC(=O)COc2ccc(C)cc2)C1 (stereo not drawn)	-5	1	0	1	-18	/
Cc1cccc2c1N(CCCOc1ccccc1)C(=O)C2=O	19	0.9	10	13	1	/
CCCOc1cc(N)ccc1C(=O)OCCN(CC)CC	-7	/	/	/	-7	/
SMILES	HKDC1 inhibitor	Diaph act CS	G6PDH CS	Diaphorase inh	PfGluPho inh	PfG6PD confirm	others
CC(=O)c1ccc(Nc2ccc(-c3ccccc3F)nn2)cc1	3	1.1	-6	-12	79*	36
C=CCOc1c(CNc2ccc3[nH]c(=O)[nH]c3c2)cccc1OC	-1	/	11	/	21	/
CCSc1nnc(NC(=O)c2ccc(Br)s2)s1	-2	0.9	2	8	102*	64*	Diaphorase 10uM=70*;Diaph ctr 30uM=61*
O=[N+]([O-])c1ccc(COc2ccc(CN3CCOCC3)cc2)cc1	1	/	/	/	-4	/
COc1cc(CNn2c(C)n[nH]c2=S)cc(Cl)c1OCC(=O)NC(C)(C)C	-2	/	/	/	42	/
COc1ccc(NC(=O)CSc2nnc3n2CCCCC3)cc1S(=O)(=O)N(C)C	/	/	/	/	-6	/
